Experimental data reported in ChEMBL document CHEMBL3739314, “Discovery of Nanomolar Dengue and West Nile Virus Protease Inhibitors Containing a 4-Benzyloxyphenylglycine Residue” (J Med Chem, 2015).
pIC50: −log10 of the molar value.

What was measured:
[1] = Inhibition of West Nile virus NS2B-NS3 protease using 2-Abz-Gly-Leu-Lys-Arg-Gly-Gly-[…]-Tyr-NH2 as substrate preincubated with protein for 15 mins followed by substrate addition measured for 15 mins by FRET assay
Method in brief: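 WNV NS2B-NS3 linked construct at 75 nM (40 nM in one case) in pH 9 Tris buffer, preincubated 15 min with eight inhibitor concentrations (ranges 0–1 up to 0–50 μM). Substrate was 50 μM, with FRET readout over 15 min. IC50 was fitted from triplicates.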

West Nile virus = assay: Inhibition of West Nile virus NS2B-NS3 protease using 2-Abz-Gly-Leu-Lys-Arg-Gly-Gly-[…]-Tyr-NH2 as substrate at 50 uM preincubated with protein for 15 mins followed by substrate addition measured for 15 mins by FRET assay
Method in brief: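 Linked WNV NS2B-NS3 protease (150 nM) was preincubated 15 min with inhibitor (50 μM final) in 50 mM Tris-HCl pH 9, 10% ethylene glycol, 0.0016% Brij 58. […] Percent inhibition was taken from the slope relative to the no-inhibitor control, in triplicate.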

[2] = biological target: Prothrombin (Homo sapiens) (UniProt P00734); assay: Inhibition of thrombin (unknown origin) using Boc-Val-Pro-Arg-AMC as substrate at 25 uM preincubated with protein for 15 mins followed by substrate addition measured for 10 mins by continuous fluorimetric assay relative to control
[3] = Inhibition of Dengue virus serotype-2 NS2B-NS3 protease using 2-Abz-Nle-Lys-Arg-Arg-Ser-(3-NO2)-Tyr-NH2 as substrate preincubated with protein for 15 mins followed by substrate addition measured for 15 mins by FRET assay; parameters: species or system dengue virus type 2
Method in brief: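 DENV-2 NS2B-NS3 linked construct at 30 nM (15 nM in some cases), same pH 9 Tris buffer, 15 min preincubation and FRET read-out. Eight inhibitor concentrations spanned 0–1, 0–2, 0–6 or 0–50 μM, with substrate at 50 μM. IC50 was fitted from triplicates.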

| pIC50 [1] | inhibition (West Nile virus) | inhibition [2] | pIC50 [3] | SMILES |
| --- | --- | --- | --- | --- |
| 6.34 | 98.4% | < 30% | 6.75 | N=C(N)NCCC[C@H](NC(=O)c1ccc(Cl)s1)C(=O)N[C@@H](CCCCN)C(=O)N[C@@H](C(N)=O)c1ccc(OCc2ccccc2)cc1 |
| 6.49 | 102% | < 30% | 6.73 | N=C(N)NCCC[C@H](NC(=O)c1ccccc1)C(=O)N[C@@H](CCCCN)C(=O)N[C@@H](C(N)=O)c1ccc(OCc2cccc(Cl)c2)cc1 |
|  | 97% | < 30% | 6.74 | N=C(N)NCCC[C@H](NC(=O)c1ccccc1)C(=O)N[C@@H](CCCCN)C(=O)N[C@@H](C(N)=O)c1ccc(OCc2ccccc2C(F)(F)F)cc1 |
| 6.46 | 100% | < 30% | 6.76 | N=C(N)NCCC[C@H](NC(=O)c1cscn1)C(=O)N[C@@H](CCCCN)C(=O)N[C@@H](C(N)=O)c1ccc(OCc2ccccc2)cc1 |
| 6.25 | 99.7% | < 30% | 6.49 | N=C(N)NCCC[C@H](NC(=O)/C=C/c1ccccc1)C(=O)N[C@@H](CCCCN)C(=O)N[C@@H](C(N)=O)c1ccc(OCc2ccccc2)cc1 |
| 6.29 | 98.8% | < 30% | 6.31 | N=C(N)NCCC[C@H](NC(=O)c1ccccc1)C(=O)N[C@@H](CCCCN)C(=O)N[C@@H](C(N)=O)c1ccc(OCC(=O)c2ccccc2)cc1 |
| 6.53 | 98% | < 30% | 6.96 | N=C(N)NCCC[C@H](NC(=O)c1cccs1)C(=O)N[C@@H](CCCCN)C(=O)N[C@@H](C(N)=O)c1ccc(OCc2ccccc2)cc1 |
| 6.29 | 98.1% | < 30% | 6.32 | N=C(N)NCCC[C@H](NC(=O)c1ccco1)C(=O)N[C@@H](CCCCN)C(=O)N[C@@H](C(N)=O)c1ccc(OCc2ccccc2)cc1 |
| 5.89 | 100% | < 30% | 6.47 | N=C(N)NCCC[C@H](NC(=O)c1ccccc1F)C(=O)N[C@@H](CCCCN)C(=O)N[C@@H](C(N)=O)c1ccc(OCc2ccccc2)cc1 |
|  | 96.2% | < 30% | 6.71 | N=C(N)NCCC[C@H](NC(=O)c1scc2c1OCCO2)C(=O)N[C@@H](CCCCN)C(=O)N[C@@H](C(N)=O)c1ccc(OCc2ccccc2)cc1 |
| 6.43 | 99.4% | < 30% | 6.14 | N=C(N)NCCC[C@H](NC(=O)/C=C/c1ccc(Cl)cc1)C(=O)N[C@@H](CCCCN)C(=O)N[C@@H](C(N)=O)c1ccc(OCc2ccccc2)cc1 |
| 6.39 | 98.1% | < 30% | 6.49 | N=C(N)NCCC[C@H](NC(=O)c1ccccc1)C(=O)N[C@@H](CCCCN)C(=O)N[C@@H](C(N)=O)c1ccc(OCc2ccccc2Cl)cc1 |
| 6.44 | 100% | < 30% | 6.46 | N=C(N)NCCC[C@H](NC(=O)c1ccc(-c2ccccc2)s1)C(=O)N[C@@H](CCCCN)C(=O)N[C@@H](C(N)=O)c1ccc(OCc2ccccc2)cc1 |
| 6.31 | 102% | < 30% | 6.84 | N=C(N)NCCC[C@H](NC(=O)c1ccccc1)C(=O)N[C@@H](CCCCN)C(=O)N[C@@H](C(N)=O)c1ccc(OCc2ccc(Cl)cc2)cc1 |
| 6.65 | 99.7% | < 30% | 7.16 | N=C(N)NCCC[C@H](NC(=O)c1ccccc1)C(=O)N[C@@H](CCCCN)C(=O)N[C@@H](C(N)=O)c1ccc(OCc2ccc(C(F)(F)F)cc2)cc1 |
| 6.46 | 100% | < 30% | 6.71 | N=C(N)NCCC[C@H](NC(=O)c1ccccc1)C(=O)N[C@@H](CCCCN)C(=O)N[C@@H](C(N)=O)c1ccc(OCc2ccc(F)cc2)cc1 |
|  | 95.7% | < 30% | 6.11 | N=C(N)NCCC[C@H](NC(=O)C1CCCCC1)C(=O)N[C@@H](CCCCN)C(=O)N[C@@H](C(N)=O)c1ccc(OCc2ccccc2)cc1 |
|  | 83% | < 30% | 6.63 | N=C(N)NCCC[C@H](NC(=O)c1ccc(C=O)cc1)C(=O)N[C@@H](CCCCN)C(=O)N[C@@H](C(N)=O)c1ccc(OCc2ccccc2)cc1 |
| 6.37 | 100% | < 30% | 6.43 | N=C(N)NCCC[C@H](NC(=O)c1ccc(-c2cccs2)s1)C(=O)N[C@@H](CCCCN)C(=O)N[C@@H](C(N)=O)c1ccc(OCc2ccccc2)cc1 |
|  | 92.9% | < 30% | 6.19 | N=C(N)NCCC[C@H](NC(=O)c1ccc(F)cc1)C(=O)N[C@@H](CCCCN)C(=O)N[C@@H](C(N)=O)c1ccc(OCc2ccccc2)cc1 |

| pIC50 [1] | inhibition (West Nile virus) | inhibition [2] | pIC50 [3] | SMILES |
| --- | --- | --- | --- | --- |
|  | 92.5% | < 30% | 6.40 | N=C(N)NCCC[C@H](NC(=O)c1cc2sccc2s1)C(=O)N[C@@H](CCCCN)C(=O)N[C@@H](C(N)=O)c1ccc(OCc2ccccc2)cc1 |
| 6.31 | 101% | < 30% | 6.82 | N=C(N)NCCC[C@H](NC(=O)c1ccccc1)C(=O)N[C@@H](CCCCN)C(=O)N[C@@H](C(N)=O)c1ccc(OCc2c(Cl)cccc2Cl)cc1 |
|  | 97.4% | < 30% | 6.52 | N=C(N)NCCC[C@H](NC(=O)c1cncs1)C(=O)N[C@@H](CCCCN)C(=O)N[C@@H](C(N)=O)c1ccc(OCc2ccccc2)cc1 |
|  | 95.2% | < 30% | 6.71 | N=C(N)NCCC[C@H](NC(=O)c1sccc1Cl)C(=O)N[C@@H](CCCCN)C(=O)N[C@@H](C(N)=O)c1ccc(OCc2ccccc2)cc1 |
|  | 92.6% | < 30% | 6.44 | Cc1ccc(C(=O)N[C@@H](CCCNC(=N)N)C(=O)N[C@@H](CCCCN)C(=O)N[C@@H](C(N)=O)c2ccc(OCc3ccccc3)cc2)s1 |
|  | 85.1% | < 30% | 5.70 | N=C(N)NCCC[C@H](NC(=O)c1ccccc1)C(=O)N[C@@H](CCCCN)C(=O)N[C@@H](C(N)=O)c1ccc(OCc2ccc(N)cc2)cc1 |
|  | 95.5% | < 30% | 6.33 | N=C(N)NCCC[C@H](NC(=O)c1cccc(F)c1)C(=O)N[C@@H](CCCCN)C(=O)N[C@@H](C(N)=O)c1ccc(OCc2ccccc2)cc1 |
|  | 94.3% | < 30% | 6.49 | N=C(N)NCCC[C@H](NC(=O)c1sccc1-n1cccc1)C(=O)N[C@@H](CCCCN)C(=O)N[C@@H](C(N)=O)c1ccc(OCc2ccccc2)cc1 |
|  | 97.1% | < 30% | 6.74 | N=C(N)NCCC[C@H](NC(=O)c1ccccc1)C(=O)N[C@@H](CCCCN)C(=O)N[C@@H](C(N)=O)c1ccc(OCc2ccc(OC(F)(F)F)cc2)cc1 |
|  | 92.6% | < 30% | 6.72 | N=C(N)NCCC[C@H](NC(=O)c1ccccc1)C(=O)N[C@@H](CCCCN)C(=O)N[C@@H](C(N)=O)c1ccc(OCc2ccc3ccccc3c2)cc1 |
|  | 85.6% | < 30% | 6.76 | CC(C)(C)c1ccc(COc2ccc([C@@H](NC(=O)[C@H](CCCCN)NC(=O)[C@H](CCCNC(=N)N)NC(=O)c3ccccc3)C(N)=O)cc2)cc1 |
|  | 87.4% | < 30% | 6.04 | N=C(N)NCCC[C@H](NC(=O)CCc1ccccc1)C(=O)N[C@@H](CCCCN)C(=O)N[C@@H](C(N)=O)c1ccc(OCc2ccccc2)cc1 |
|  | 96.4% | < 30% | 6.58 | N=C(N)NCCC[C@H](NC(=O)c1cccnc1)C(=O)N[C@@H](CCCCN)C(=O)N[C@@H](C(N)=O)c1ccc(OCc2ccccc2)cc1 |
|  | 96.7% | < 30% | 6.44 | N=C(N)NCCC[C@H](NC(=O)c1ccccc1)C(=O)N[C@@H](CCCCN)C(=O)N[C@@H](C(N)=O)c1ccc(OCc2ccccc2Br)cc1 |
|  | 97.4% | < 30% | 6.79 | N=C(N)NCCC[C@H](NC(=O)c1cccc(C=O)c1)C(=O)N[C@@H](CCCCN)C(=O)N[C@@H](C(N)=O)c1ccc(OCc2ccccc2)cc1 |
|  | 96.3% | < 30% | 6.15 | N=C(N)NCCC[C@H](NC(=O)C1CCCC1)C(=O)N[C@@H](CCCCN)C(=O)N[C@@H](C(N)=O)c1ccc(OCc2ccccc2)cc1 |
|  | 84.6% | < 30% | 5.98 | CC(=O)c1ccc(C(=O)N[C@@H](CCCNC(=N)N)C(=O)N[C@@H](CCCCN)C(=O)N[C@@H](C(N)=O)c2ccc(OCc3ccccc3)cc2)cc1 |
|  | 85.2% | < 30% | 6.51 | Cc1cccc(COc2ccc([C@@H](NC(=O)[C@H](CCCCN)NC(=O)[C@H](CCCNC(=N)N)NC(=O)c3ccccc3)C(N)=O)cc2)c1 |
|  | 96.6% | < 30% | 6.30 | N=C(N)NCCC[C@H](NC(=O)c1cc2ccsc2s1)C(=O)N[C@@H](CCCCN)C(=O)N[C@@H](C(N)=O)c1ccc(OCc2ccccc2)cc1 |
